Nine compounds from ChEMBL document CHEMBL1134480, “Antiplasmodial activity and cytotoxicity of bis-, tris-, and tetraquinolines with linear or cyclic amino linkers” (J Med Chem, 2001) can be followed below.

In experiment [1] the test system is MRC5. Put plainly: Cytotoxicity against MRC-5 cells at concentration 1 uM. Format: functional. The conditions noted are these: Homo sapiens. In a few lines: (§1)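 MRC-5 human embryonic lung diploid cells were seeded at 5000 per well. After 24 h the cells were washed and exposed to 2-fold drug dilutions in RPMI + 5% FCS, with final DMSO below 0.5%. Incubation was 7 days at 37 °C in 5% CO2. Viability was read by MTT absorbance at 540 nm.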

Experiment [2] has as its system MRC5. The experiment is described as follows: Cytotoxicity against MRC-5 cells at concentration 32 uM. Format: functional. The conditions noted are these: Homo sapiens. In a few lines: as §1
Experiment [3] concerns MRC5. The experiment is described as follows: Cytotoxicity against MRC-5 cells at concentration 0.5 uM. Format: functional. The conditions noted are these: Homo sapiens. In a few lines:
as §1

Experiment [4] has as its system MRC5. Put plainly: Cytotoxicity against MRC-5 cells at concentration 8 uM. The class given is functional. As to conditions: Homo sapiens. In a few lines: as §1
The species named for experiment [5] is Mus musculus. Put plainly: In vitro cytotoxic activity against mouse peritoneal macrophages at a concentration 8 uM; Non-toxic. The class given is functional.
For experiment [6], the species on record is Mus musculus. The experiment is described as follows: In vitro cytotoxic activity against mouse peritoneal macrophages at a concentration 2 uM; Non-toxic. The class given is functional.
A further experiment deals with Plasmodium falciparum. Put plainly: In vitro growth inhibition of Plasmodium falciparum FcB1R. Format: functional, organism-based. In a few lines: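 Asynchronous P. falciparum cultures were grown in human erythrocytes at 0.5% parasitemia and 1% hematocrit. They were exposed to serial drug dilutions, with DMSO ≤0.1%, for 24 h at 37 °C before adding 0.5 µCi [3H]hypoxanthine per well. Inhibition was measured as incorporated radioactivity versus drug-free controls on the same plate. IC50 came from concentration–response curves, reported as mean ± SD of three independent experiments; FcB1R used several experiments.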

Structures are written as SMILES. pIC50: −log10 of the molar value. Some results are limits rather than exact numbers.

In general, pIC50 refers to the negative decadic logarithm of the IC50, by convention in mol/L. A high value points to a small IC50. The compound `NCCC(=O)N1CCN(c2ccnc3cc(Cl)ccc23)CCN(c2ccnc3cc(Cl)ccc23)CC1` came in with a cytotoxicity at 1 µM in the experiment on MRC5 [1] of 0%. This compound displayed a cytotoxicity at 32 µM in the experiment on MRC5 [2] of 0%. This compound came in with a cytotoxicity at 0.5 µM in the experiment on MRC5 [3] of 0%. This compound also displayed a cytotoxicity at 8 µM in the experiment on MRC5 [4] of 0%. Further, the Cytotoxicity entry in the experiment listed under Mus musculus [5] and in the experiment listed under Mus musculus [6] was “Not toxic” each time. The same compound had a pIC50 in the experiment with Plasmodium falciparum of under 6.00.
Compound `Clc1ccc2c(NCCN(CCNc3ccnc4cc(Cl)ccc34)Cc3ccnc4ccccc34)ccnc2c1` yielded a cytotoxicity at 1 µM in the experiment with MRC5 [1] of 0%. The cytotoxicity at 32 µM in the experiment with MRC5 [2] worked out at 0%. This compound also showed a cytotoxicity at 0.5 µM in the experiment with MRC5 [3] of 0%. This compound also yielded a cytotoxicity at 8 µM with MRC5 [4] of 0%. In addition, the Cytotoxicity result in the experiment filed under Mus musculus [5] and in the experiment filed under Mus musculus [6] was “Not toxic” in each case. The pIC50 in the experiment on Plasmodium falciparum was under 6.00.
In turn, `O=C(CCCC(=O)N1CCN(c2ccnc3cc(Cl)ccc23)CCN(c2ccnc3cc(Cl)ccc23)CC1)N1CCNCCNCC1` showed a cytotoxicity at 1 µM with MRC5 [1] of 0%. For the same compound, the cytotoxicity at 32 µM with MRC5 [2] is 0%. Besides, the cytotoxicity at 0.5 µM in the experiment on MRC5 [3] is 0%. Moreover, the cytotoxicity at 8 µM in the experiment with MRC5 [4] turned out to be 0%. The Cytotoxicity entry in the experiment filed under Mus musculus [5] and in the experiment listed under Mus musculus [6] was “Not toxic” throughout. This compound also had a pIC50 in the experiment on Plasmodium falciparum of under 6.00.
Take `CC(NC(=O)OC(C)(C)C)C(=O)N1CCN(c2ccnc3cc(Cl)ccc23)CCN(c2ccnc3cc(Cl)ccc23)CC1` (stereo not drawn): the cytotoxicity at 1 µM in the experiment with MRC5 [1] came to 0%. The same compound came in with a cytotoxicity at 32 µM with MRC5 [2] of 0%. In the experiment on MRC5 [3], this compound returned a cytotoxicity at 0.5 µM of 0%. In addition, in the experiment on MRC5 [4], the cytotoxicity at 8 µM is 0%. In addition, the Cytotoxicity result in the experiment filed under Mus musculus [5] and in the experiment listed under Mus musculus [6] was “Not toxic” throughout. Also, in the experiment with Plasmodium falciparum, the pIC50 was 6.33.
`O=C(CCCO)N1CCN(c2ccnc3cc(Cl)ccc23)CCN(c2ccnc3cc(Cl)ccc23)CC1`: in the experiment with MRC5 [1], the cytotoxicity at 1 µM worked out at 0%. Besides, the cytotoxicity at 32 µM in the experiment on MRC5 [2] is 0%. The compound further gave a cytotoxicity at 0.5 µM in the experiment with MRC5 [3] of 0%. This compound also gave a cytotoxicity at 8 µM with MRC5 [4] of 0%. The Cytotoxicity result in the experiment listed under Mus musculus [5] and in the experiment filed under Mus musculus [6] was “Not toxic” in each case. This compound had a pIC50 with Plasmodium falciparum of 6.03.
In the case of `O=C(CCCC(=O)N1CCN(c2ccnc3cc(Cl)ccc23)CCN(c2ccnc3cc(Cl)ccc23)CC1)N1CCNCCN(c2ccnc3cc(Cl)ccc23)CC1`, the cytotoxicity at 1 µM with MRC5 [1] stood at 0%. The cytotoxicity at 32 µM in the experiment with MRC5 [2] is 0%. The cytotoxicity at 0.5 µM in the experiment with MRC5 [3] was found to be 0%. Further, the cytotoxicity at 8 µM in the experiment on MRC5 [4] came out at 0%. Besides, the Cytotoxicity entry in the experiment filed under Mus musculus [5] and in the experiment listed under Mus musculus [6] was “Not toxic” throughout. The compound further had a pIC50 with Plasmodium falciparum of 6.56.
`Clc1ccc2c(N3CCNCCNCC3)ccnc2c1`: in the experiment with MRC5 [1], the cytotoxicity at 1 µM amounted to 0%. In the experiment on MRC5 [2], this compound came in with a cytotoxicity at 32 µM of 0%. The compound further gave a cytotoxicity at 0.5 µM in the experiment on MRC5 [3] of 0%. Besides, in the experiment with MRC5 [4], the cytotoxicity at 8 µM was found to be 0%. Besides, the Cytotoxicity result in the experiment listed under Mus musculus [5] and in the experiment filed under Mus musculus [6] was “Not toxic” in each case. This compound showed a pIC50 with Plasmodium falciparum of under 6.00.
As to `NCCN(CCNc1ccnc2cc(Cl)ccc12)CCNc1ccnc2cc(Cl)ccc12`, in the experiment on MRC5 [1], the cytotoxicity at 1 µM turned out to be 0%. In the experiment with MRC5 [2], this compound gave a cytotoxicity at 32 µM of 51%. The cytotoxicity at 0.5 µM with MRC5 [3] was 0%. Moreover, in the experiment on MRC5 [4], the cytotoxicity at 8 µM came out at 0%. The Cytotoxicity entry in the experiment filed under Mus musculus [5] and in the experiment filed under Mus musculus [6] was “Not toxic” each time. Also, in the experiment with Plasmodium falciparum, the negative-log IC50 (pIC50) is 6.22.
In turn, `NC(=O)CCC(=O)N1CCN(c2ccnc3cc(Cl)ccc23)CCN(c2ccnc3cc(Cl)ccc23)CC1` came in with a cytotoxicity at 1 µM in the experiment with MRC5 [1] of 0%. The same compound yielded a cytotoxicity at 32 µM with MRC5 [2] of 0%. The same compound returned a cytotoxicity at 0.5 µM with MRC5 [3] of 0%. This compound came in with a cytotoxicity at 8 µM in the experiment on MRC5 [4] of 0%. The Cytotoxicity entry in the experiment filed under Mus musculus [5] and in the experiment listed under Mus musculus [6] was “Not toxic” in each case. Besides, the pIC50 in the experiment on Plasmodium falciparum was 6.01.
